Experimental data as given in ChEMBL document CHEMBL3352265, “Potentially bioactive organotin(IV) compounds: synthesis, characterization, in vitro bioactivities and interaction with SS-DNA” (Eur J Med Chem, 2014).
Activity calls are given as the source filed them. The calls are words filed in the database; no cut-off is given here.

Experiments:
Escherichia coli [1] = assay: Induction of Escherichia coli pBR322 DNA damage assessed as open circular form at 1 ug/ml after 60 mins by gel electrophoresis
Aspergillus niger [2] = assay: Antifungal activity against Aspergillus niger FCBP 0198 after 7 days by disc diffusion method; type: functional, organism-based
How it was run: (§1)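 Disc diffusion on SDA. Fungi cultured at 28 °C for 24 h. 4 mm discs received compound at 40 mg/mL stock in DMSO. DMSO served as negative control, terbinafine as positive control. Plates incubated at 28 °C for 7 days. Growth diameter (mm) measured and inhibition calculated against the negative control. MIC taken as the lowest concentration with no growth.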

Escherichia coli [3] = assay: Induction of Escherichia coli pBR322 DNA damage assessed as open circular form at 10 ug/ml after 60 mins by gel electrophoresis
Aspergillus fumigatus [4] = assay: Antifungal activity against Aspergillus fumigatus FCBP 66 at 40 mg/mL after 7 days by disc diffusion method; type: functional; how it was run: as §1
[5] = system: Bordetella bronchiseptica; assay: Antibacterial activity against Bordetella bronchiseptica ATCC 4617 after 18 hrs by microdilution method; type: functional
How it was run: (§2)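 Broth microdilution. Twofold dilutions in culture broth at […]. Each well inoculated with bacterial suspension (10^8 CFU/mL, about 10^5 CFU/well). Sterility control and growth control (broth plus DMSO) included. Incubated at 36 °C for 18 h, in triplicate. MIC taken as the lowest concentration inhibiting growth, given in micrograms per mL.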

[6] = system: Agrobacterium tumefaciens; assay: Antitumor activity against Agrobacterium tumefaciens -induced tumor at 100 ug/ml after 21 days by potato disc bioassay technique; type: functional
How it was run: (§3)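 Potato disc assay with 48 h culture of A. tumefaciens At-10. Inoculum contained compound at […]. Red-skinned potatoes sterilized in 0.1% HgCl2; 8 mm × 4 mm discs placed ten per 1.5% agar plate, […] each. Incubated at 28 °C in the dark for 21 days, in triplicate. Discs stained with Lugol's and tumors counted. Percent inhibition calculated against the negative control.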

Escherichia coli [7] = assay: Antibacterial activity against Escherichia coli ATCC 15224 after 18 hrs by microdilution method; type: functional; how it was run: as §2
Escherichia coli [8] = assay: Antibacterial activity against Escherichia coli ATCC 15224 at 40 mg/mL after 24 hrs by disc diffusion method; type: functional
How it was run: (§4)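 Disc diffusion. Strains grown in nutrient broth at 37 °C for 24 h. 1% culture (about 10^6 CFU/mL) mixed into nutrient agar at 45 °C and poured. 4 mm paper discs received compound at 40 mg/mL stock in DMSO; final concentrations tested were […]. DMSO served as negative control, roxithromycin and cefixime as positive controls. Triplicate plates incubated at 37 °C for 24 h. Complete-inhibition zone diameter (mm) recorded as the mean of 3.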

Staphylococcus aureus [9] = assay: Antibacterial activity against Staphylococcus aureus ATCC 6538 at 40 mg/mL after 24 hrs by disc diffusion method; type: functional; how it was run: as §4
Escherichia coli [10] = assay: Induction of Escherichia coli pBR322 DNA damage assessed as open circular form at 100 ug/ml after 60 mins by gel electrophoresis
Bacillus spizizenii [11] = assay: Antibacterial activity against Bacillus subtilis ATCC 6633 at 40 mg/mL after 24 hrs by disc diffusion method; type: functional; how it was run: as §4
Aspergillus flavus [12] = assay: Antifungal activity against Aspergillus flavus FCBP 0064 at 40 mg/mL after 7 days by disc diffusion method; type: functional; how it was run: as §1
[13] = system: Agrobacterium tumefaciens; assay: Antitumor activity against Agrobacterium tumefaciens -induced tumor at 1000 ug/ml after 21 days by potato disc bioassay technique; type: functional; how it was run: as §3
Artemia salina = assay: Cytotoxicity in brine shrimp assessed as mortality after 24 hrs; type: functional
Klebsiella aerogenes [14] = assay: Antibacterial activity against Enterobacter aerogenes ATCC 13048 after 18 hrs by microdilution method; type: functional, organism-based; how it was run: as §2
Klebsiella aerogenes [15] = assay: Antibacterial activity against Enterobacter aerogenes ATCC 13048 at 40 mg/mL after 24 hrs by disc diffusion method; type: functional; how it was run: as §4
[16] = system: Agrobacterium tumefaciens; assay: Antitumor activity against Agrobacterium tumefaciens -induced tumor at 10 ug/ml after 21 days by potato disc bioassay technique; type: functional; how it was run: as §3
Escherichia coli [17] = assay: Induction of Escherichia coli pBR322 DNA damage assessed as open circular form at 1000 ug/ml after 60 mins by gel electrophoresis
Staphylococcus aureus [18] = assay: Antibacterial activity against Staphylococcus aureus ATCC 6538 after 18 hrs by microdilution method; type: functional; how it was run: as §2
Mucor [19] = assay: Antifungal activity against Mucor FCBP 0400 at 40 mg/mL after 7 days by disc diffusion method; type: functional; how it was run: as §1
[20] = system: Bordetella bronchiseptica; assay: Antibacterial activity against Bordetella bronchiseptica ATCC 4617 at 40 mg/mL after 24 hrs by disc diffusion method; type: functional; how it was run: as §4
Aspergillus niger [21] = assay: Antifungal activity against Aspergillus niger FCBP 0198 at 40 mg/mL after 7 days by disc diffusion method; type: functional; how it was run: as §1
Bacillus spizizenii [22] = assay: Antibacterial activity against Bacillus subtilis ATCC 6633 after 18 hrs by microdilution method; type: functional; how it was run: as §2
Salmonella typhimurium [23] = assay: Antibacterial activity against Salmonella typhimurium ATCC 14028 at 40 mg/mL after 24 hrs by disc diffusion method; type: functional; conditions: Salmonella enterica subsp. enterica serovar Typhimurium; how it was run: as §4
Aspergillus fumigatus [24] = assay: Antifungal activity against Aspergillus fumigatus FCBP 66 after 7 days by disc diffusion method; type: functional, organism-based; how it was run: as §1
Salmonella typhimurium [25] = assay: Antibacterial activity against Salmonella typhimurium ATCC 14028 after 18 hrs by microdilution method; type: functional; conditions: Salmonella enterica subsp. enterica serovar Typhimurium; how it was run: as §2
Mucor [26] = assay: Antifungal activity against Mucor FCBP 0400 at 40 mg/mL by disc diffusion method; type: functional, organism-based; how it was run: as §1
Aspergillus flavus [27] = assay: Antifungal activity against Aspergillus flavus FCBP 0064 after 7 days by disc diffusion method; type: functional, organism-based; how it was run: as §1

Substance | Activity (Escherichia coli [1]) | MIC (Aspergillus niger [2]) | Activity (Escherichia coli [3]) | inhibition zone (IZ) (Aspergillus fumigatus [4]) | MIC [5] | Activity [6] | MIC (Escherichia coli [7]) | inhibition zone (IZ) (Escherichia coli [8]) | inhibition zone (IZ) (Staphylococcus aureus [9]) | Activity (Escherichia coli [10]) | inhibition zone (IZ) (Bacillus spizizenii [11]) | inhibition zone (IZ) (Aspergillus flavus [12]) | Activity [13] | LD50 (Artemia salina) | inhibition zone (IZ) (Klebsiella aerogenes [15]) | Activity [16] | inhibition zone (IZ) (Mucor [19]) | inhibition zone (IZ) [20] | inhibition zone (IZ) (Aspergillus niger [21]) | inhibition zone (IZ) (Salmonella typhimurium [23]) | also measured
Dibenzylstannanediyl bis[4-(2-methoxyphenylamino)-4-oxobutanoate] | Active | 200 µg/mL | Active | 0 mm | 50 µg/mL | 52% | 50 µg/mL | 16 mm | 20 mm | Active | 11 mm | 0 mm | 87.1% | 1.1 µg/mL | 14 mm | 19.3% | 0 mm | 19 mm | 11 mm | 0 mm | MIC (Klebsiella aerogenes [14]): 150 µg/mL; Activity (Escherichia coli [17]): Active; MIC (Staphylococcus aureus [18]): 100 µg/mL; MIC (Bacillus spizizenii [22]): 200 µg/mL
Dibutylstannanediyl bis(4-(2-methoxyphenylamino)-4-oxobutanoate) | inactive | 150 µg/mL | inactive | 12 mm | 50 µg/mL | 65.5% | 50 µg/mL | 17 mm | 14 mm | inactive | 22 mm | 0 mm | 88.3% | 0.611 µg/mL | 27 mm | 50.2% | 0 mm | 20 mm | 14 mm | 17 mm | MIC (Aspergillus fumigatus [24]): 200 µg/mL; MIC (Klebsiella aerogenes [14]): 25 µg/mL; Activity (Escherichia coli [17]): inactive; MIC (Staphylococcus aureus [18]): 100 µg/mL; MIC (Bacillus spizizenii [22]): 50 µg/mL; MIC (Salmonella typhimurium [25]): 50 µg/mL
Dimethylstannanediyl bis(4-(2-methoxyphenylamino)-4-oxobutanoate) | Active | 200 µg/mL | Active | 0 mm | 50 µg/mL | 62.9% | 50 µg/mL | 16 mm | 17 mm | Active | 18 mm | 0 mm | 91.4% | 2.89 µg/mL | 21 mm | 43.2% | 0 mm | 19 mm | 15 mm | 16 mm | MIC (Klebsiella aerogenes [14]): 100 µg/mL; Activity (Escherichia coli [17]): Active; MIC (Staphylococcus aureus [18]): 100 µg/mL; MIC (Bacillus spizizenii [22]): 100 µg/mL; MIC (Salmonella typhimurium [25]): 150 µg/mL
Dioctylstannanediyl bis(4-(2-methoxyphenylamino)-4-oxobutanoate) |  |  |  | 0 mm |  | 44.9% | 200 µg/mL | 10 mm | 0 mm |  | 9 mm | 0 mm | 65.5% | 0.499 µg/mL | 0 mm | 31.2% | 0 mm | 11 mm | 0 mm | 12 mm | MIC (Bacillus spizizenii [22]): 200 µg/mL; MIC (Salmonella typhimurium [25]): 150 µg/mL
Diphenylstannanediyl bis(4-(2-methoxyphenylamino)-4-oxobutanoate | Active | 1.56 µg/mL | Active | 32 mm | 200 µg/mL | 62.2% | 25 µg/mL | 14 mm | 16 mm | Active | 17 mm | 26 mm | 85.3% | 0.403 µg/mL | 15 mm | 43.9% | 22 mm | 11 mm | 30 mm | 0 mm | MIC (Mucor [26]): 6.25 µg/mL; MIC (Aspergillus fumigatus [24]): 6.25 µg/mL; MIC (Klebsiella aerogenes [14]): 150 µg/mL; Activity (Escherichia coli [17]): Active; MIC (Staphylococcus aureus [18]): 100 µg/mL; MIC (Aspergillus flavus [27]): 6.25 µg/mL; MIC (Bacillus spizizenii [22]): 100 µg/mL
N-[(2-methoxyphenyl)]-4-oxo-4-[(triphenylstannyl)oxy]butanamide | Active | 3.12 µg/mL | Active | 28 mm | 12.5 µg/mL | 54.9% |  | 0 mm | 0 mm | Active | 0 mm | 26 mm | 77.5% | 0.793 µg/mL | 11 mm | 32.2% | 23 mm | 32 mm | 40 mm | 0 mm | MIC (Mucor [26]): 6.25 µg/mL; MIC (Aspergillus fumigatus [24]): 6.25 µg/mL; MIC (Klebsiella aerogenes [14]): 25 µg/mL; Activity (Escherichia coli [17]): Active; MIC (Aspergillus flavus [27]): 6.25 µg/mL
